Measurements of several laboratories.
Target: Calcium/calmodulin-dependent protein kinase type II subunit beta (CAMK2B, Homo sapiens, UniProt Q13554)

SMILES | observed | method | concentration | remaining binding [%]
O=C(O)[C@@H]1[C@@H](Cn2nnc3ccccc3c2=O)CC[C@H]1C(=O)c1ccc(OCCC2CCOCC2)cc1 | cell-free assay | competition with immobilised ligand | 1 µM | 100
C[C@H]1CCN(c2nccc(-c3cnn4ncccc34)n2)C1 | binding | – | 1 µM | 80
O=C(c1ccc(Nc2ncc(Cl)c(-c3cc4ccccc4s3)n2)cc1)N1CCC(N2CCCC2)CC1 | binding | competition with immobilised ligand | 1 µM | 83
CN(c1nccc(-c2cnn3ncccc23)n1)C1CC1 | binding | – | 1 µM | 84
O=C(NCCCN1CCOCC1)c1ccc(Nc2ncc(Cl)c(-c3ccc(Cl)s3)n2)cc1 | binding | competition with immobilised ligand | 1 µM | 79
COc1ncc2cc3ccccc3nc2c1C#N | cell-free assay | competition with immobilised ligand | 5 µM | 87
CN(C)c1nccc(-c2cnn3ncccc23)n1 | binding | – | 1 µM | 65
COc1cnc(Nc2cccc(S(N)(=O)=O)c2)nc1N1CCN(c2ccccc2)C(=O)C1 | binding | competition with immobilised ligand | 1 µM | 100
O=C(Nc1c[nH]nc1C(=O)NC1CCNCC1)c1cc(F)cc(F)c1 | binding | competition with immobilised ligand | 1 µM | 100
CCN1CCN(Cc2ccc(C(=O)Nc3ccc(C)c(Oc4ccc5c(c4)CC(=O)N5)c3)cc2C(F)(F)F)CC1 | binding | competition with immobilised ligand | 1 µM | 100
C[C@H](c1ccnc(Nc2nc3ccc(-c4cc(N(C)C)ncn4)cc3[nH]2)c1)N1CCN(C(=O)CC(F)(F)F)CC1 | cell-free assay | competition with immobilised ligand | 0.1 µM | 92
C=CC(=O)N1CCC(C(=O)NCC(=O)N2CCN(c3nc(-c4cnc(N)nc4C(F)F)nc(N4CCOCC4)n3)CC2)CC1 | binding | competition with immobilised ligand | 1 µM | 100
CN(C)c1nccc(-c2cnc3ncccn23)n1 | binding | – | 1 µM | 89
CN([C@@H]1CCc2c(CC(=O)O)c3cc(S(C)(=O)=O)ccc3n2C1)S(=O)(=O)c1ccc(F)cc1 | cell-free assay | competition with immobilised ligand | 1 µM | 100
Nc1ncc2c(n1)-c1c([nH]c3ccc(C#CC4CC4)cc13)CCCC2 | binding | competition with immobilised ligand | 1 µM | 100
C[C@H](NC(=O)c1cnc2n1[C@](C)(Cc1ccc(C#N)cc1)C(=O)N2c1cc(Cl)c(F)c(Cl)c1)C(=O)NC1(c2ccccn2)CC1 | cell-free assay | competition with immobilised ligand | 1 µM | 100
CN(CCCC(F)(F)F)c1nccc(-c2cnn3ncccc23)n1 | binding | – | 1 µM | 100
CO[C@H]1CC[C@H](CNc2ccc(S(=O)(=O)NC(=O)c3ccc(N4CCN(CC5=C(c6ccc(Cl)cc6)CC(C)(C)CC5)CC4)cc3Oc3cnc4[nH]ccc4c3)cc2[N+](=O)[O-])CC1 | cell-free assay | competition with immobilised ligand | 1 µM | 80
Cc1cnc(Nc2ccc(C(=O)N3CCC(N4CCCC4)CC3)cc2)nc1-c1cc2ccccc2s1 | binding | competition with immobilised ligand | 1 µM | 90
N[C@@H]1CCN(c2nccc(-c3cnn4ncccc34)n2)C1 | binding | – | 1 µM | 100
CN(c1ccnc(CNc2nc(Nc3ccc4c(c3)CC(=O)N4)ncc2C(F)(F)F)n1)S(C)(=O)=O | cell-free assay | competition with immobilised ligand | 1 µM | 86
